11 molecules from ChEMBL document CHEMBL4177770, “Discovery of MK-6169, a Potent Pan-Genotype Hepatitis C Virus NS5A Inhibitor with Optimized Activity against Common Resistance-Associated Substitutions” (J Med Chem, 2018) can be followed below.

Series [1] can be described thus: Cmax in Wistar Han rat at 10 mg/kg, po by LC/MS method. The settings on record: in vivo. The class given is ADME, organism-based. Further details: dose 10 mg/kg, route oral. The gist of the method: (§1)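 Male Wistar Han rats, two per dosing group, dosed orally at 10 mg/kg in 10% TWEEN. Plasma was separated from collected blood by centrifugation and analysed by LC/MS.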

Series [2] is described as follows: Half life in Wistar Han rat at 2 mg/kg, iv by LC/MS method. Conditions: in vivo. Type of series: ADME, organism-based. The gist of the method:
(§2)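 Male Wistar Han rats, two per group, dosed IV at 2 mg/kg in 60% PEG200. Plasma was obtained by centrifuging the blood, and compound concentrations were measured by LC/MS.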

Series [3] in a line: Clearance in Wistar Han rat at 2 mg/kg, iv by LC/MS method. Type of series: ADME, organism-based. The settings on record: in vivo. The gist of the method:
as §2

The target of series [4] is T1, Nonstructural protein 5A (Hepatitis C virus) (UniProt Q5L478).
T1 sequence (whole entry): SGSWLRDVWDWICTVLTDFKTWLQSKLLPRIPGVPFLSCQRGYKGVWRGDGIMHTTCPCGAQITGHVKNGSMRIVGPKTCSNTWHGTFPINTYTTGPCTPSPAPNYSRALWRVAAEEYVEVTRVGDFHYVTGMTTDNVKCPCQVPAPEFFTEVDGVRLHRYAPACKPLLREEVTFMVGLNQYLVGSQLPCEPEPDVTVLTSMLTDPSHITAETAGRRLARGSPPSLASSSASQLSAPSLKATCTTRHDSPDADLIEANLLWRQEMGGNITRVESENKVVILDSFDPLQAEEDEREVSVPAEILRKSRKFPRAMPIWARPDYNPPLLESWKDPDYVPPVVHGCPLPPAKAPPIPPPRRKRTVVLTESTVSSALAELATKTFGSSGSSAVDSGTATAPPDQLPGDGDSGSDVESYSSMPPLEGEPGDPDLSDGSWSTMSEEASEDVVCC
In words: Inhibition of NS5A L31M mutant in HCV genotype 2b infected in HuH7 replicon cells assessed as decrease in viral replication after 3 days by RT-PCR method. Type of series: cell-based. The settings on record: Hepatitis C virus subtype 2b. In general terms: Replicon systems follow genome replication, usually without infectious particles.

The target in series [5] is T1, Nonstructural protein 5A (Hepatitis C virus). Description: Inhibition of NS5A in HCV genotype 4a infected in HuH7 replicon cells assessed as decrease in viral replication after 3 days by RT-PCR method. Type of series: cell-based. Conditions: Hepatitis C virus subtype 4a.
Series [6] has the same target. In words: Inhibition of NS5A in HCV genotype 1b infected in HuH7 replicon cells assessed as decrease in viral replication after 3 days by RT-PCR method. Type of series: cell-based. Conditions: Hepatitis C virus subtype 1b.
A short description of series [7]: Oral bioavailability in Wistar Han rat at 10 mg/kg by LC/MS method. Conditions: in vivo. The class given is ADME, organism-based. The gist of the method:
as §1

The target of series [8] is T1, Nonstructural protein 5A (Hepatitis C virus). Description: Inhibition of NS5A in HCV genotype 3a infected in HuH7 replicon cells assessed as decrease in viral replication after 3 days by RT-PCR method. The settings on record: Hepatitis C virus subtype 3a. Type of series: cell-based.
Series [9] can be described thus: AUC in Wistar Han rat at 10 mg/kg, po by LC/MS method. Conditions: in vivo. The class given is ADME, organism-based. A digest of the protocol:
as §1

For series [10], the target named is T1, Nonstructural protein 5A (Hepatitis C virus). Description: Inhibition of NS5A in HCV genotype 1a infected in HuH7 replicon cells assessed as decrease in viral replication after 3 days by RT-PCR method. The class given is cell-based. The settings on record: Hepatitis C virus subtype 1a.
Series [11] can be described thus: Drug level in Wistar Han rat at 10 mg/kg, po measured at 24 hrs by LC/MS method. The class given is ADME, organism-based. The settings on record: in vivo, read-out: Drug uptake. A digest of the protocol:
as §1

For series [12], the system named is T2, Nonstructural protein 5A (Hepatitis C virus), Q5L478 [Y93H].
T2 sequence (whole entry): T1 sequence (whole entry) with Y93H
In words: Inhibition of NS5A Y93H mutant in HCV genotype 1a infected in HuH7 replicon cells assessed as decrease in viral replication after 3 days by RT-PCR method. Conditions: Hepatitis C virus subtype 1a. The class given is cell-based.

Series [13] concerns the target T1, Nonstructural protein 5A (Hepatitis C virus). In words: Inhibition of NS5A L31V mutant in HCV genotype 1a infected in HuH7 replicon cells assessed as decrease in viral replication after 3 days by RT-PCR method. Conditions: Hepatitis C virus subtype 1a. Type of series: cell-based.

Numbering of substitutions follows the chain as printed.

A word on the Cmax: it is the highest concentration seen after dosing. By half-life is commonly meant the time needed for the level to fall by half in the phase considered. In general, clearance refers to the volume of plasma or blood freed of the substance per unit of time. The low end stands for inefficient removal, the high end for efficient removal. As usually defined, the EC90 is the concentration at which the effect reaches the 90% level. The term bioavailability denotes the share of a dose that reaches the circulation, judged against a reference dose that is usually intravenous. The low end stands for poor availability, the high end for good availability. For orientation: AUC means concentration integrated over time. Read a low AUC as low exposure. Consider `COC(=O)N[C@H](C(=O)N1CCC[C@H]1c1ncc(-c2ccc3c(c2)cc2n3[C@H](c3ccc4c(c3)OCCN4C)Oc3cc(-c4cnc([C@@H]5CCCN5C(=O)[C@@H](NC(=O)OC)C5CCOCC5)[nH]4)cc(F)c3-2)[nH]1)C(C)C`, for which the Cmax in series [1] is 16 nM. In series [2], the half-life was 228 min. This molecule came in with a clearance in series [3] of 13 mL/min/kg. For the same molecule, the concentration for an effect of 90% (EC90) in [4] worked out at 0.054 nM; in series [5], 9 pM; in [6], 7 pM; in series [8], 0.017 nM; in series [10], 71 pM; in series [12] it was 0.073 nM. Besides, the bioavailability in [7] stood at 0.8%. In [9], the AUC came out at 0.1 µM·h. Moreover, in series [11], the concentration at 24 h was determined as 1 nM.
`COC(=O)N[C@H](C(=O)N1CCC[C@H]1c1ncc(-c2ccc3c(c2)cc2n3[C@H](c3ccc(C4CC4)s3)Oc3cc(-c4cnc([C@@H]5CCCN5C(=O)[C@@H](NC(=O)OC)[C@@H]5CCOC(C)(C)C5)[nH]4)cc(F)c3-2)[nH]1)C(C)C` came in with a Cmax in [1] of 40 nM. The molecule further showed a half-life in [2] of 360 min. In series [3], this molecule gave a clearance of 9 mL/min/kg. The EC90 turned out to be 0.031 nM in series [4]; 4 pM in [5]; 5 pM in [6]; 0.013 nM in series [8]; 6 pM in series [10]; 1 pM in [13]. Also, the EC90 in series [12] was 0.036 nM. The molecule further showed a bioavailability in [7] of 2%. The AUC in series [9] stood at 0.45 µM·h. Further, the concentration at 24 h in [11] was determined as 4 nM.
For the molecule `CC[C@@H]1CC([C@H](NC(=O)OC)C(=O)N2CCC[C@H]2c2ncc(-c3ccc4c(c3)cc3n4[C@H](c4ccc(C5CC5)s4)Oc4cc(-c5cnc([C@@H]6CCCN6C(=O)[C@@H](NC(=O)OC)C(C)C)[nH]5)cc(F)c4-3)[nH]2)C[C@H](CC)O1` (some centres not stated), the EC90 in series [4] turned out to be 2.7 nM; in series [8], 0.062 nM; in series [10], 17 pM; in [12], 0.642 nM.
As to `COC(=O)N[C@H](C(=O)N1CCC[C@H]1c1ncc(-c2cc(F)c3c(c2)O[C@@H](c2ccc(C4CC4)s2)n2c-3cc3cc(-c4cnc([C@@H]5CCCN5C(=O)[C@@H](NC(=O)OC)C5CCO[C@@H](C)C5)[nH]4)ccc32)[nH]1)C(C)C` (some centres not stated), in series [1], the peak level (Cmax) was 21 nM. The molecule also showed a half-life in [2] of 330 min. In addition, in [3], the clearance was determined as 11 mL/min/kg. For the same molecule, the EC90 turned out to be 0.023 nM in series [4]; 7 pM in [5]; 7 pM in series [6]; 0.008 nM in series [8]; 5 pM in series [10]; 2 pM in series [13]. Further, the EC90 in series [12] was found to be 0.013 nM. In series [7], this molecule returned a bioavailability of 1.3%. The molecule further came in with an area under the curve (AUC) in series [9] of 0.19 µM·h. Further, in [11], the concentration at 24 h is 1 nM.
Molecule `CCc1ccc([C@@H]2Oc3cc(-c4cnc([C@@H]5CCCN5C(=O)[C@@H](NC(=O)OC)C(C)C)[nH]4)cc(F)c3-c3cc4cc(-c5cnc([C@@H]6CCCN6C(=O)[C@@H](NC(=O)OC)[C@@H]6CCOC(C)(C)C6)[nH]5)ccc4n32)s1` had a Cmax in series [1] of 110 nM. For the same molecule, the half-life in [2] was 312 min. In series [3], this molecule gave a clearance of 8 mL/min/kg. The EC90 in series [4] was determined as 0.028 nM; in series [5] it was 7 pM; in [6], 6 pM; in series [8], 0.009 nM; in [10], 5 pM; in [13], 3 pM. For the same molecule, the EC90 in series [12] was 0.038 nM. The molecule further yielded a bioavailability in [7] of 3.5%. Further, the AUC in series [9] came out at 0.78 µM·h. In addition, in series [11], the concentration at 24 h came to 4 nM.
As for `COC(=O)N[C@H](C(=O)N1CCC[C@H]1c1ncc(-c2cc(F)c3c(c2)O[C@@H](c2cnc(C4CC4)s2)n2c-3cc3cc(-c4cnc([C@@H]5CCCN5C(=O)[C@@H](NC(=O)OC)[C@@H]5CCOC(C)(C)C5)[nH]4)ccc32)[nH]1)C(C)C`, in series [1], the peak level (Cmax) was 60 nM. In series [2], the half-life was 240 min. In series [3], this molecule gave a clearance of 9 mL/min/kg. For the same molecule, the concentration for an effect of 90% (EC90) was 0.015 nM in [4]; 7 pM in series [5]; 6 pM in series [6]; 0.015 nM in series [8]; 6 pM in [10]; 6 pM in series [13]. The EC90 in series [12] stood at 0.029 nM. The bioavailability in series [7] is 2.8%. The molecule further returned an AUC in series [9] of 0.51 µM·h. For the same molecule, the concentration at 24 h in series [11] was found to be 4 nM.
In series [1], `COC(=O)N[C@H](C(=O)N1CCC[C@H]1c1ncc(-c2ccc3c(c2)cc2n3[C@H](c3ccc4c(c3)OCCC4)Oc3cc(-c4cnc([C@@H]5CCCN5C(=O)[C@@H](NC(=O)OC)C5CCOCC5)[nH]4)cc(F)c3-2)[nH]1)C(C)C` returned a maximum concentration (Cmax) of 10 nM. Moreover, in [2], the half-life is 114 min. For the same molecule, the clearance in series [3] turned out to be 19 mL/min/kg. Also, the EC90 in series [4] turned out to be 0.005 nM; in series [5], 2 pM; in series [6], 3 pM; in series [8], 0.003 nM; in series [10] it was 2 pM; in series [13] it was 1 pM. Further, the EC90 in [12] stood at 0.008 nM. Besides, the bioavailability in [7] was determined as 0.5%. In series [9], this molecule yielded an AUC of 0.05 µM·h.
As for `CCCc1ccc([C@@H]2Oc3cc(-c4cnc([C@@H]5CCCN5C(=O)[C@@H](NC(=O)OC)C(C)C)[nH]4)cc(F)c3-c3cc4cc(-c5cnc([C@@H]6CCCN6C(=O)[C@@H](NC(=O)OC)[C@@H]6CCOC(C)(C)C6)[nH]5)ccc4n32)s1`, the EC90 came to 0.084 nM in series [4]; 11 pM in series [5]; 9 pM in series [6]; 0.016 nM in series [8]; 10 pM in series [10]; 6 pM in series [13]. Moreover, the EC90 in series [12] is 0.078 nM.
`COC(=O)N[C@H](C(=O)N1CCC[C@H]1c1ncc(-c2cc(F)c3c(c2)O[C@@H](c2cnc(C(C)C)s2)n2c-3cc3cc(-c4cnc([C@@H]5CCCN5C(=O)[C@@H](NC(=O)OC)[C@@H]5CCOC(C)(C)C5)[nH]4)ccc32)[nH]1)C(C)C`: the EC90 came to 0.019 nM in series [4]; 7 pM in series [5]; 6 pM in series [6]; 0.038 nM in series [8]; 6 pM in series [10]; 4 pM in [13]. Also, the EC90 in series [12] came to 0.329 nM.
On to `COC(=O)N[C@H](C(=O)N1CCC[C@H]1c1ncc(-c2cc(F)c3c(c2)O[C@@H](c2ccc4c(c2)O[C@@H](C)CC4)n2c-3cc3cc(-c4cnc([C@@H]5CCCN5C(=O)[C@@H](NC(=O)OC)[C@@H]5CCOC(C)(C)C5)[nH]4)ccc32)[nH]1)C(C)C`, for which the EC90 turned out to be 0.102 nM in [4]; 8 pM in series [5]; 7 pM in series [6]; 0.008 nM in series [8]; 5 pM in [10]; 5 pM in series [13]. In series [12], the EC90 came out at 0.348 nM.
In the case of `COC(=O)N[C@H](C(=O)N1CCC[C@H]1c1ncc(-c2cc(F)c3c(c2)O[C@@H](c2nc4c(s2)CCC4)n2c-3cc3cc(-c4cnc([C@@H]5CCCN5C(=O)[C@@H](NC(=O)OC)[C@@H]5CCOC(C)(C)C5)[nH]4)ccc32)[nH]1)C(C)C`, the EC90 in series [4] came out at 0.174 nM; in series [5], 7 pM; in series [6], 4 pM; in [8], 0.013 nM; in series [10], 5 pM; in [12], 0.59 nM.
